Measurements published in ChEMBL document CHEMBL2346496, “Discovery of new benzothiazole-based inhibitors of breakpoint cluster region-Abelson kinase including the T315I mutant” (J Med Chem, 2013).
Converted amounts (≈) assume the structure as drawn. Blank lines part the entries; values can stand above or below the compound they belong to.

Experiments:
[1] = cells; details: Mus musculus, BaF3, 48 h
[2] = cells; details: Mus musculus, BaF3, 48 h; remark: listed apart in the source
[3] = tested on: BaF3; test: Cytotoxicity against mouse BA/F3 cells transfected with Bcr-Abl T315I mutant after 48 hrs by XTT assay
[4] = biological target: Tyrosine-protein kinase ABL1 (Homo sapiens, UniProt P00519, T315I); test: Inhibition of breakpoint cluster region-Abelson tyrosine kinase T315I mutant (unknown origin) using [gamma-33P]ATP as substrate by radiometric kinase assay
[5] = biological target: Tyrosine-protein kinase JAK2 (Homo sapiens) (UniProt O60674); test: Inhibition of JAK2 (unknown origin) at 1 uM relative to control; values are per cent of control
[6] = biological target: Aurora kinase B (Homo sapiens) (UniProt Q96GD4); test: Inhibition of AURKB (unknown origin) at 1 uM relative to control; values are per cent of control
[7] = biological target: Mast/stem cell growth factor receptor Kit (Homo sapiens) (UniProt P10721); test: Inhibition of KIT (unknown origin) at 1 uM relative to control; values are per cent of control
[8] = biological target: Serine/threonine-protein kinase PLK3 (Homo sapiens) (UniProt Q9H4B4); test: Inhibition of PLK3 (unknown origin) at 1 uM relative to control; values are per cent of control
[9] = biological target: Focal adhesion kinase 1 (Homo sapiens) (UniProt Q05397); test: Inhibition of FAK (unknown origin) at 1 uM relative to control; values are per cent of control
[10] = biological target: Mitogen-activated protein kinase 8 (Homo sapiens) (UniProt P45983); test: Inhibition of JNK1 (unknown origin) at 1 uM relative to control; values are per cent of control
[11] = biological target: Serine/threonine-protein kinase PAK 1 (Homo sapiens) (UniProt Q13153); test: Inhibition of PAK1 (unknown origin) at 1 uM relative to control; values are per cent of control
[12] = tested on: Tyrosine-protein kinase ABL1 (Homo sapiens), P00519 [E255K]; test: Inhibition of phosphorylated breakpoint cluster region-Abelson tyrosine kinase E255K mutant (unknown origin) at 1 uM relative to control; values are per cent of control
[13] = Aqueous solubility of the compound at pH 6.7; assay type: physicochemical
[14] = biological target: Hepatocyte growth factor receptor (Homo sapiens) (UniProt P08581); test: Inhibition of MET (unknown origin) at 1 uM relative to control; values are per cent of control
[15] = biological target: Receptor-type tyrosine-protein kinase FLT3 (Homo sapiens) (UniProt P36888); test: Inhibition of FLT3 (unknown origin) at 1 uM relative to control; values are per cent of control
[16] = biological target: Mitogen-activated protein kinase 14 (Homo sapiens) (UniProt Q16539); test: Inhibition of P38alpha (unknown origin) at 1 uM relative to control; values are per cent of control
[17] = biological target: cAMP-dependent protein kinase catalytic subunit alpha (Homo sapiens) (UniProt P17612); test: Inhibition of PKAC-a (unknown origin) at 1 uM relative to control; values are per cent of control
[18] = biological target: Dual specificity mitogen-activated protein kinase kinase 1 (Homo sapiens) (UniProt Q02750); test: Inhibition of MEK1 (unknown origin) at 1 uM relative to control; values are per cent of control
[19] = biological target: Inhibitor of nuclear factor kappa-B kinase subunit alpha (Homo sapiens) (UniProt O15111); test: Inhibition of IKK alpha (unknown origin) at 1 uM relative to control; values are per cent of control
[20] = biological target: Insulin-like growth factor 1 receptor (Homo sapiens) (UniProt P08069); test: Inhibition of IGF1R (unknown origin) at 1 uM relative to control; values are per cent of control
[21] = biological target: Rho-associated protein kinase 2 (Homo sapiens) (UniProt O75116); test: Inhibition of ROCK2 (unknown origin) at 1 uM relative to control; values are per cent of control
[22] = biological target: Epidermal growth factor receptor (Homo sapiens) (UniProt P00533); test: Inhibition of EGFR (unknown origin) at 1 uM relative to control; values are per cent of control
[23] = Stability of the compound at 37 degC at pH 6.7 after 24 hrs by UPLC method; assay type: physicochemical; details: buffer, read-out: Stability
How it was run: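 Stability followed by UPLC over 24 h at 37 °C, pH 6.7.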

[24] = tested on: Tyrosine-protein kinase ABL1 (Homo sapiens), P00519 [T315I]; test: Inhibition of breakpoint cluster region-Abelson tyrosine kinase T315I mutant (unknown origin) at 1 uM relative to control; values are per cent of control
[25] = biological target: Angiopoietin-1 receptor (Homo sapiens) (UniProt Q02763); test: Inhibition of TIE2 (unknown origin) at 1 uM relative to control; values are per cent of control
[26] = biological target: RAC-alpha serine/threonine-protein kinase (Homo sapiens) (UniProt P31749); test: Inhibition of AKT1 (unknown origin) at 1 uM relative to control; values are per cent of control
[27] = biological target: Proto-oncogene tyrosine-protein kinase Src (Homo sapiens) (UniProt P12931); test: Inhibition of SRC (unknown origin) at 1 uM relative to control; values are per cent of control
[28] = species on record: Homo sapiens; test: Inhibition of CDK11 (unknown origin) at 1 uM relative to control; values are per cent of control
[29] = species on record: Homo sapiens; test: Inhibition of phosphorylated breakpoint cluster region-Abelson tyrosine kinase (unknown origin) at 1 uM relative to control; values are per cent of control
[30] = biological target: Dual specificity mitogen-activated protein kinase kinase 2 (Homo sapiens) (UniProt P36507); test: Inhibition of MEK2 (unknown origin) at 1 uM relative to control; values are per cent of control
[31] = biological target: Mitogen-activated protein kinase 3 (Homo sapiens) (UniProt P27361); test: Inhibition of ERK1 (unknown origin) at 1 uM relative to control; values are per cent of control
[32] = biological target: Phosphatidylinositol 4,5-bisphosphate 3-kinase catalytic subunit alpha isoform (Homo sapiens) (UniProt P42336); test: Inhibition of PI3KCA (unknown origin) at 1 uM relative to control; values are per cent of control
[33] = biological target: Ribosomal protein S6 kinase alpha-3 (Homo sapiens) (UniProt P51812); test: Inhibition of RSK2 (unknown origin) at 1 uM relative to control; values are per cent of control
[34] = biological target: Cyclin-dependent kinase 2 (Homo sapiens) (UniProt P24941); test: Inhibition of CDK2 (unknown origin) at 1 uM relative to control; values are per cent of control
[35] = biological target: Serine/threonine-protein kinase B-raf (Homo sapiens) (UniProt P15056); test: Inhibition of BRAF (unknown origin) at 1 uM relative to control; values are per cent of control
[36] = biological target: Fibroblast growth factor receptor 2 (Homo sapiens) (UniProt P21802); test: Inhibition of FGFR2 (unknown origin) at 1 uM relative to control; values are per cent of control
[37] = biological target: Glycogen synthase kinase-3 beta (Homo sapiens) (UniProt P49841); test: Inhibition of GSK3b (unknown origin) at 1 uM relative to control; values are per cent of control
[38] = biological target: Platelet-derived growth factor receptor beta (Homo sapiens) (UniProt P09619); test: Inhibition of PDGFRB (unknown origin) at 1 uM relative to control; values are per cent of control
[39] = biological target: Serine/threonine-protein kinase pim-1 (Homo sapiens) (UniProt P11309); test: Inhibition of PIM1 (unknown origin) at 1 uM relative to control; values are per cent of control
[40] = biological target: Aurora kinase A (Homo sapiens) (UniProt O14965); test: Inhibition of AURKA (unknown origin) at 1 uM relative to control; values are per cent of control
[41] = biological target: 3-phosphoinositide-dependent protein kinase 1 (Homo sapiens) (UniProt O15530); test: Inhibition of PDPK1 (unknown origin) at 1 uM relative to control; values are per cent of control
[42] = biological target: Serine/threonine-protein kinase PLK1 (Homo sapiens) (UniProt P53350); test: Inhibition of PLK1 (unknown origin) at 1 uM relative to control; values are per cent of control
[43] = biological target: Vascular endothelial growth factor receptor 2 (Homo sapiens) (UniProt P35968); test: Inhibition of VEGFR2 (unknown origin) at 1 uM relative to control; values are per cent of control
[44] = biological target: Platelet-derived growth factor receptor alpha (Homo sapiens) (UniProt P16234); test: Inhibition of PDGFRA (unknown origin) at 1 uM relative to control; values are per cent of control
[45] = tested on: K562; test: cells; details: Homo sapiens
[46] = cells; details: Mus musculus, BaF3, 48 h; remark: listed apart in the source

Chain of Ribosomal protein S6 kinase alpha-3 (Homo sapiens) (P51812 whole entry): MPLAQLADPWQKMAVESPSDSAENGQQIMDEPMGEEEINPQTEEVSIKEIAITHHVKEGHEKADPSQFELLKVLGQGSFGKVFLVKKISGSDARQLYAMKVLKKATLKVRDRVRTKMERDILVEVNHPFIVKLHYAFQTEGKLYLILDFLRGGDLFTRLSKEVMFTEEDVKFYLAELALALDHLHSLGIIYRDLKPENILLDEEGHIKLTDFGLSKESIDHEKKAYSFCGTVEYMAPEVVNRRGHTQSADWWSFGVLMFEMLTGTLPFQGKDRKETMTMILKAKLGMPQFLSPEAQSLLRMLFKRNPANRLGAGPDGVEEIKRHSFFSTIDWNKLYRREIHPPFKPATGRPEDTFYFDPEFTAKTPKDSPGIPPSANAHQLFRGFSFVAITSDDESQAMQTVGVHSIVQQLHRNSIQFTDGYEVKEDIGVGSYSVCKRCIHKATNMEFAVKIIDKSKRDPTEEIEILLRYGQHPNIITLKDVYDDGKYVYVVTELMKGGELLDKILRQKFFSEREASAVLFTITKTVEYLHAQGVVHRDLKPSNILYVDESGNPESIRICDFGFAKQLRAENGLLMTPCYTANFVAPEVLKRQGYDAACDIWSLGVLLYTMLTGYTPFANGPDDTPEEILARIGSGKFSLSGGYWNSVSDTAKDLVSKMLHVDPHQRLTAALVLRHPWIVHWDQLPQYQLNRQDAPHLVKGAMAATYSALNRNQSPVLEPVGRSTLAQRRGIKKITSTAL
Chain of Serine/threonine-protein kinase PLK3 (Homo sapiens) (Q9H4B4 whole entry, looked up): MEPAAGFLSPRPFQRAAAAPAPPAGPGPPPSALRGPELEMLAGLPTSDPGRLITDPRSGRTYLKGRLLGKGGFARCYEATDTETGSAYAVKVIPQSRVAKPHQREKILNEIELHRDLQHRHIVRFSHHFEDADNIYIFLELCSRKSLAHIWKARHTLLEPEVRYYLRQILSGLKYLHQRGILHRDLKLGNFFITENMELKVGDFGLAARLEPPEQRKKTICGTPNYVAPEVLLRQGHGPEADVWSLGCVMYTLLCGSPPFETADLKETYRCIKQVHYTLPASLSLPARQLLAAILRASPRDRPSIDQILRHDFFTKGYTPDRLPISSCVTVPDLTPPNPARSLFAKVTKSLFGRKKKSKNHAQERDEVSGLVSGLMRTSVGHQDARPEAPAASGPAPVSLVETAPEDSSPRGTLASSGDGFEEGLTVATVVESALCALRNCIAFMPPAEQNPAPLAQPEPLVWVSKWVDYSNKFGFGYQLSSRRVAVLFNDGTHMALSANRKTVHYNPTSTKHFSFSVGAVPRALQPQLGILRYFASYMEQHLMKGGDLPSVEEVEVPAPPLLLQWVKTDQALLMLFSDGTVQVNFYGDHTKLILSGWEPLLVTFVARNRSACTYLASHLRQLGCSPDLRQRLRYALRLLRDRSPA
Chain of Insulin-like growth factor 1 receptor (Homo sapiens) (P08069 31-736 limits assumed): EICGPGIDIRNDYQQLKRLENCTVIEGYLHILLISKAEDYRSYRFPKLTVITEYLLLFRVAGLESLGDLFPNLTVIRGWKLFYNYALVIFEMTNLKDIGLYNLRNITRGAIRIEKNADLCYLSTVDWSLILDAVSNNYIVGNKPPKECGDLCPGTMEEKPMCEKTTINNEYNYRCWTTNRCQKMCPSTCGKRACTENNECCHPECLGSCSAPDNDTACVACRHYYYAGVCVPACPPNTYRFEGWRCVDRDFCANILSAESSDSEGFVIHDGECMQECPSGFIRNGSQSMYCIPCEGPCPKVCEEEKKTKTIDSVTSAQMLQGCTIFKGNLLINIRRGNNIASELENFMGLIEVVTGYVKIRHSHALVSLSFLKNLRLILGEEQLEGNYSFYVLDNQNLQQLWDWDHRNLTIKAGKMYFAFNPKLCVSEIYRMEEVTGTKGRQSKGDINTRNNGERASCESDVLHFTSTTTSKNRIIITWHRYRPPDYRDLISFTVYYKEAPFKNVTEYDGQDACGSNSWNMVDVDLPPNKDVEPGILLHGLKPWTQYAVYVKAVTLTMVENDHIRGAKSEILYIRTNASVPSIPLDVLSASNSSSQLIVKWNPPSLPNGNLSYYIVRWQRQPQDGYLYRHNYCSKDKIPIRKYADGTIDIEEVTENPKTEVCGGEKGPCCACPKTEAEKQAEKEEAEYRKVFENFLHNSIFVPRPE
Chain of Insulin-like growth factor 1 receptor (Homo sapiens) (P08069 741-1367 limits assumed): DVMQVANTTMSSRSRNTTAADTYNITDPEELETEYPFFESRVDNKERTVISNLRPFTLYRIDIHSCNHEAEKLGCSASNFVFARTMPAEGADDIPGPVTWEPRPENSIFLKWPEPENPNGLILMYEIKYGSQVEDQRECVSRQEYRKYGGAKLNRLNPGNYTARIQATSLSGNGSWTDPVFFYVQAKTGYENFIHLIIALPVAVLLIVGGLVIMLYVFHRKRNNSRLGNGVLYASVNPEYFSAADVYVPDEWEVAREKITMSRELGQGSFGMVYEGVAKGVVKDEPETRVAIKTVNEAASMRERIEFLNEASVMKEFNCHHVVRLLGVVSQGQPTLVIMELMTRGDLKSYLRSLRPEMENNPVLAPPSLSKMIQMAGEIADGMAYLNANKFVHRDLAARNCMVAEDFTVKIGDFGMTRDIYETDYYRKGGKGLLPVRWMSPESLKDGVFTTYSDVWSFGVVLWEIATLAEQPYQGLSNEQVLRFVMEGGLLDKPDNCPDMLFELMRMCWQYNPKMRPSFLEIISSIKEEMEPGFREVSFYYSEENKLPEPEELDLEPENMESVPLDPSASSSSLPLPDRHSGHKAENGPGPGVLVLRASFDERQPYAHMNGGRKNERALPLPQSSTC
Chain of Serine/threonine-protein kinase B-raf (Homo sapiens) (P15056 whole entry): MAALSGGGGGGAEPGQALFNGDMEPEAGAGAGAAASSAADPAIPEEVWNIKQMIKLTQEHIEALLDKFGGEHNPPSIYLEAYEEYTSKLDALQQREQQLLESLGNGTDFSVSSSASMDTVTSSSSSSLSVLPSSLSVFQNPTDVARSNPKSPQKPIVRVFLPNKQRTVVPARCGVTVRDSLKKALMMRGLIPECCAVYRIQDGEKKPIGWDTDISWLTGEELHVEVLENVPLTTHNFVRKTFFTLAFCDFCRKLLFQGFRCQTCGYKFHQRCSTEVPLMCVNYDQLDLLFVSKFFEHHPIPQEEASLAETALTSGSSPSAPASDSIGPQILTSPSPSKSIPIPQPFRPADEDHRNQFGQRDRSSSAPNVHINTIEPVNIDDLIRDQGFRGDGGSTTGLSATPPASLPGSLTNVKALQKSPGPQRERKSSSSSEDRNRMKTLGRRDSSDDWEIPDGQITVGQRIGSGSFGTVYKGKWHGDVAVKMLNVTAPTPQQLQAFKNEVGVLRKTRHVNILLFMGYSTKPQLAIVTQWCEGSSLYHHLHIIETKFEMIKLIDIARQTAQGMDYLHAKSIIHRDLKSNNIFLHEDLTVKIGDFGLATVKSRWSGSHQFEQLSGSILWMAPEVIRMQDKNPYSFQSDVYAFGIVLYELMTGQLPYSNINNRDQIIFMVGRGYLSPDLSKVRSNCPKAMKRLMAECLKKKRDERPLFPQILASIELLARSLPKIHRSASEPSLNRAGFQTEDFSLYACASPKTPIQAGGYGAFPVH
Chain of RAC-alpha serine/threonine-protein kinase (Homo sapiens) (P31749 whole entry): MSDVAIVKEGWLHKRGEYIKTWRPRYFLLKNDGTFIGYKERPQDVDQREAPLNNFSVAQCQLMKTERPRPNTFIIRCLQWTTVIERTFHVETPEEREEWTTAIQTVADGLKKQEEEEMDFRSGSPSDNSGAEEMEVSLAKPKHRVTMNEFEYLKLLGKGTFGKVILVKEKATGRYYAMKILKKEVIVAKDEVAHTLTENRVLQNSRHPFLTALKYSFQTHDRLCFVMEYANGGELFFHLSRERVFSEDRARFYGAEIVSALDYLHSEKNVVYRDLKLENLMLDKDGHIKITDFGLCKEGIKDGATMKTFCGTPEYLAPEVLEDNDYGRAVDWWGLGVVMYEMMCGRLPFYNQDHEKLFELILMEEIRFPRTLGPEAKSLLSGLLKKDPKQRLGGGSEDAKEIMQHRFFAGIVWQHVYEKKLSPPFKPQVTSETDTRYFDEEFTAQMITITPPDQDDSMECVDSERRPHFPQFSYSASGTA
Chain of Mitogen-activated protein kinase 14 (Homo sapiens) (Q16539 whole entry): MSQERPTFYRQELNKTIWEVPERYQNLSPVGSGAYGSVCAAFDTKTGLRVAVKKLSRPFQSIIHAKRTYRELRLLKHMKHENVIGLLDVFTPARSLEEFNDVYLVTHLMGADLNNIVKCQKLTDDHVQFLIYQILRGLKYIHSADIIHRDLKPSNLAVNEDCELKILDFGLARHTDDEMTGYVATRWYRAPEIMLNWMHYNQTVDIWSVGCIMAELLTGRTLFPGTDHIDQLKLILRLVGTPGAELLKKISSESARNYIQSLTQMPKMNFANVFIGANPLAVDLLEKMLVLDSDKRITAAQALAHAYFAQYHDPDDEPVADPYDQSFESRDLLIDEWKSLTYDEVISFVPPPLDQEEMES
Chain of Dual specificity mitogen-activated protein kinase kinase 1 (Homo sapiens) (Q02750 whole entry): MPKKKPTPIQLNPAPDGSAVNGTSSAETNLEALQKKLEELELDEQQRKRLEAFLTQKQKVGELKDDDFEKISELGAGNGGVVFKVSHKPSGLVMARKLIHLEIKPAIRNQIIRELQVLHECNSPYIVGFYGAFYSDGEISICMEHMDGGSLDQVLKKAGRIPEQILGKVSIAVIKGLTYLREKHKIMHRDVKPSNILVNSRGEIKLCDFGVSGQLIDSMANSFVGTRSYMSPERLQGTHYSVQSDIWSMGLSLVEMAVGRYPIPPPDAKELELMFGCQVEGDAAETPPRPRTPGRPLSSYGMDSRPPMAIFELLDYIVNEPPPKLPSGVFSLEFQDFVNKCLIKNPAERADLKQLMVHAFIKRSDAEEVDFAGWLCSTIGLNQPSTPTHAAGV

IC50 [1]: 100 nM
IC50 [2]: 290 nM
Structure (SMILES): COc1ccccc1-c1ccc2nc(NC(=O)NCCN3CCOCC3)sc2c1
inhibition [3]: Dose-dependent effect

IC50 [1]: 280 nM
IC50 [2]: 1440 nM
Structure (SMILES): CCc1ccccc1-c1ccc2nc(NC(=O)NCCN3CCOCC3)sc2c1

IC50 [1]: 82 nM
IC50 [2]: 290 nM
Structure (SMILES): COc1ccccc1-c1ccc2nc(NC(=O)NCCCO)sc2c1

IC50 [1]: 210 nM
IC50 [2]: 1090 nM
Structure (SMILES): CCOc1ccccc1-c1ccc2nc(NC(=O)NCCN3CCOCC3)sc2c1

IC50 [1]: 310 nM
IC50 [2]: 410 nM
Structure (SMILES): CCc1ccccc1-c1ccc2nc(NC(=O)NCCN(C)C)sc2c1

Structure (SMILES): COC(=O)Nc1nc2ccc(C(=O)c3cccs3)cc2[nH]1 [NOCODAZOLE]
IC50 [4]: 640 nM

IC50 [4]: > 100000 nM
Structure (SMILES): CCNC(=O)Nc1nc2ccc(C(=O)N3CCN(C)CC3)cc2[nH]1

residual activity [5]: 100%
residual activity [6]: 100%
residual activity [7]: 79%
residual activity [8]: 87%
residual activity [9]: 100%
IC50 [1]: 3570 nM
residual activity [10]: 100%
residual activity [11]: 93%
residual activity [12]: 4.5%
solubility [13]: 0.0227 µg/mL (≈ 0.0693 µM)
residual activity [14]: 100%
residual activity [15]: 94%
IC50 [2]: 2140 nM
residual activity [16]: 100%
residual activity [17]: 100%
residual activity [18]: 100%
residual activity [19]: 100%
residual activity [20]: 100%
residual activity [21]: 100%
residual activity [22]: 100%
remaining at 24 h [23]: 100%
residual activity [24]: 4.5%
residual activity [25]: 100%
residual activity [26]: 67%
residual activity [27]: 72%
residual activity [28]: 100%
residual activity [29]: 5%
residual activity [30]: 100%
residual activity [31]: 100%
residual activity [32]: 100%
residual activity [33]: 58%
residual activity [34]: 100%
residual activity [35]: 100%
residual activity [36]: 100%
residual activity [37]: 100%
residual activity [38]: 16%
residual activity [39]: 100%
residual activity [40]: 100%
residual activity [41]: 67%
residual activity [42]: 100%
residual activity [43]: 98%
IC50 [4]: 0.11 nM
residual activity [44]: 79%
Structure (SMILES): CCNC(=O)Nc1nc2ccc(-c3ccccc3OC)cc2s1

IC50 [1]: 46 nM
solubility [13]: 2240 µg/mL (≈ 5260 µM)
IC50 [2]: 78 nM
remaining at 24 h [23]: 99.7%
IC50 [45]: 420 nM
IC50 [46]: > 10000 nM
Structure (SMILES): COc1ccccc1-c1ccc2nc(NC(=O)NCCN3CCN(C)CC3)sc2c1

IC50 [1]: 110 nM
IC50 [2]: 870 nM
Structure (SMILES): CCOc1ccccc1-c1ccc2nc(NC(=O)NCCN3CCNCC3)sc2c1

IC50 [1]: 92 nM
IC50 [2]: 4790 nM
IC50 [45]: 170 nM
IC50 [46]: > 10000 nM
Structure (SMILES): Cc1ccc(NC(=O)c2ccc(CN3CCN(C)CC3)cc2)cc1Nc1nccc(-c2cccnc2)n1 [IMATINIB]

IC50 [4]: > 100000 nM
Structure (SMILES): CCNC(=O)Nc1nc2ccc(C(=O)Nc3ccncc3)cc2[nH]1

IC50 [1]: 180 nM
IC50 [2]: 1350 nM
Structure (SMILES): CCOc1ccccc1-c1ccc2nc(NC(=O)NCCO)sc2c1

IC50 [1]: 89 nM
solubility [13]: 7.49 µg/mL (≈ 21.8 µM)
IC50 [2]: 140 nM
remaining at 24 h [23]: 100%
IC50 [45]: 120 nM
IC50 [46]: > 10000 nM
Structure (SMILES): COc1ccccc1-c1ccc2nc(NC(=O)NCCO)sc2c1

IC50 [1]: 120 nM
IC50 [2]: 560 nM
Structure (SMILES): CCOc1ccccc1-c1ccc2nc(NC(=O)NCCCO)sc2c1
